Screens deposited in PubChem BioAssay by several laboratories.
aDG glyco act = activators of alpha-DG glycosylation, primary screen, uHTS, Pro5-aDG cells, AlphaScreen. alpha-DG glycosylation AlphaScreen (IIH6); 0% Pro5, 100% B10-LARGE cell signal. activation, % at 10 µM. actives 0.22% (n = 360,000);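 active = activation of at least 8% versus controls, or a plate z-score of at least 8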;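 also: Pro5 are CHO cells carrying HIG-tagged alpha-DG that lacks glycosylation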
Vif inh = HIV Vif self-association inhibitors, primary screen, imaging, HEK293T, single point. AID 602346, 2012. actives 0.35% (n = 340,000). HEK293T cells, Vif self-association by quenched fluorescence, 24 h. inhibition, % at 7.49 µM; in the data active = inhibition above about 50%, passing the limit was not always enough; inconclusive = no clear call, values can overlap the other calls; inactive = below about 31%
MsrA inhibitor = bovine MsrA enzyme inhibitors, primary screen, biochemical, absorbance, HTS; actives 0.75% (n = 360,000); AID 651718, 2012; inhibition, % at 15.5 µM; Methionine sulfoxide reductase A (Bos taurus); purified bovine MsrA, absorbance read-out; in the data active = inhibition above about 4.5%
bovine MsrA act = bovine MsrA enzyme activators, primary screen, biochemical, absorbance, HTS; Methionine sulfoxide reductase A (Bos taurus); activation, % at 10.6 µM; purified bovine MsrA, absorbance read-out; AID 602163, 2012; actives 0.3% (n = 360,000); in the data active = activation above about 7.5%
UCH37 DUB inh = inhibitors of human UCH37 deubiquitinase, primary screen, biochemical, Ub-AMC cleavage, fluorescence; Ubiquitin carboxyl-terminal hydrolase isozyme L5 (Homo sapiens), Q9Y5K5; purified proteasome/UCH37; AID 588478, 2011; actives 0.33% (n = 330,000); inhibition, % (test concentration not listed);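 active = mean inhibition over replicate wells above about 20%, limit read from the data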
Target sequence (Q9Y5K5 whole entry, looked up): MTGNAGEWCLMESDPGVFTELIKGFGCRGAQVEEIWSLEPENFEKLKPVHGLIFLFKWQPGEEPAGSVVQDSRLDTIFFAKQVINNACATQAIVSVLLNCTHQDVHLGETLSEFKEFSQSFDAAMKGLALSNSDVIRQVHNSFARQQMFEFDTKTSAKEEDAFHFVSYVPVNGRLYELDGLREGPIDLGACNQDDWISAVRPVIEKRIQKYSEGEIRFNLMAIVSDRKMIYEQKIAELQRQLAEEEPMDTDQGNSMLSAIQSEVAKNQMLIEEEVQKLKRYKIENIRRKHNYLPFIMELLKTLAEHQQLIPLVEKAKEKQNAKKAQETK
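Material: Human UCH37 enzyme supplied as purified proteasome complex | Schedule: 30 min compound-proteasome preincubation then 25 min substrate reaction, room temperature | Detection: AMC fluorescence from Ub-AMC cleavage, excitation 355 nm, emission 460 nm | Benchmarks: Wells without proteasome as full block, compound-free enzyme plus substrate as uninhibited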
Glyco luc inh = increase of ERlucT glycosylation luciferase signal, primary screen, N-linked glycosylation inhibitor project, D54 ERlucT cells, luminescence, set 2 | D54 ERlucT glycosylation luciferase reporter, 24 h; percent of 100 nM tunicamycin response | reporter increase, % at 12.5 µM | actives 0.23% (n = 360,000);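 active = mean luciferase reporter signal, scaled so untreated is 0 and the glycosylation-blocking control 100, at or above a set limit in every replicate; inconclusive = mean reaches the limit but not every replicate does; inactive = mean below the limit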;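 also: luciferase carries N-glycosylation sites so blocking glycosylation raises the light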
UCH37 reconfirm = retest of human UCH37 deubiquitinase inhibitors, confirmation, biochemical, Ub-AMC cleavage rate, fluorescence; actives 27% (n = 480); inhibition, % at 20 µM; shares compounds with UCH37 DUB inh; Proteasome-bound UCH37;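 active = average inhibition over replicates above about 50%, so the earlier screening hit is confirmed, limit read from the data; inactive = the rest, counted as false positives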;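 also: based on cleavage rate fitted by regression over a 30 min kinetic read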
Of the large screens only hits and unclear results are named; the others gave an inactive call (follow-up assays come after a bar, where shown). Only some compounds are listed: those with a hit (about 1.9% of all), similar ones and a draw of the others.

Cc1ccc(C(C[N+](=O)[O-])c2c(C)[nH]n(-c3ccccc3)c2=O)cc1 (stereo unspecified)	UCH37 DUB inh 52.5 | UCH37 reconfirm inactive
CC(Oc1ccccc1)C(=O)N=Nc1c(O)[nH]c2ccc([N+](=O)[O-])cc12 (stereo unspecified)	UCH37 DUB inh 67 | UCH37 reconfirm inactive
C/C(=C\C(=O)C(F)(F)F)Nc1ccc(C(F)(F)F)cc1	UCH37 DUB inh 46 (no result: Vif inh) | UCH37 reconfirm inactive
CC(C)Oc1ccccc1C=Nn1nnnc1N	none (no result: aDG glyco act, Vif inh, MsrA inhibitor, bovine MsrA act, Glyco luc inh)
CCOc1c(O)ccc(/C=C2\SC(=S)NC2=O)c1[N+](=O)[O-]	UCH37 DUB inh 58.7 | UCH37 reconfirm 62.8
COc1ccc(N2C(=O)[C@@H]3[C@H](C2=O)[C@H]2c4ccccc4C=CN2[C@@H]3C(C)=O)cc1	UCH37 DUB inh 37 | UCH37 reconfirm inactive
O=C(NN=Cc1ccc(O)cc1)c1cc(C23CC4CC(CC(C4)C2)C3)[nH]n1	none (no result: aDG glyco act, Vif inh, MsrA inhibitor, bovine MsrA act, Glyco luc inh)
CCN1C(=O)/C(=C/C=C2/CCCN2C)OC1=S	UCH37 DUB inh 29.2 | UCH37 reconfirm inactive
Cc1ccc2c(c1)[C@H]1[C@H](CO2)[C@H](c2ccccc2)[C@]2(C)C(=O)Nc3ccc(Cl)cc3C(=O)N12	none
CC(C)(C)CNC(=O)c1cccc2c1C(=O)c1ccc(N3CCCC3)cc1S2(=O)=O	none
NC(=NOC(=O)c1ccc(Cl)cc1[N+](=O)[O-])c1ccccn1	none (no result: aDG glyco act, Vif inh, MsrA inhibitor, bovine MsrA act, Glyco luc inh)
NC(=S)n1[nH]c(-c2ccccc2)c(N=Nc2ccccc2C(=O)N2CCOCC2)c1=O	UCH37 DUB inh 53.7 | UCH37 reconfirm inactive
Cc1ccccc1OCCOc1cccc(C=NNC(=O)Cc2nnc(N)s2)c1	none (no result: aDG glyco act, Vif inh, MsrA inhibitor, bovine MsrA act, Glyco luc inh)
Cn1cc(/C=C/c2cc[n+](C)cc2)c2cc(F)ccc21	UCH37 DUB inh 28 (no result: Vif inh, MsrA inhibitor) | UCH37 reconfirm inactive
Cc1cccc(C=NN(CCO)C2=NS(=O)(=O)c3ccccc32)c1	none (no result: aDG glyco act, Vif inh, MsrA inhibitor, bovine MsrA act, Glyco luc inh)
CC(C)=CCCC(C)NC(=O)NC1CCCCC1 (stereo unspecified)	Vif inh inconclusive, UCH37 DUB inh 20.6 | UCH37 reconfirm 67.4
O=C(NN=Cc1ccc(OCC2COCCO2)cc1)c1ccc(Br)cc1 (stereo unspecified)	none (no result: aDG glyco act, Vif inh, MsrA inhibitor, bovine MsrA act, Glyco luc inh)
CC1=CC(=N/N=C2/NC(=O)C(CC(=O)Nc3ccccc3F)S2)CC(C)(C)C1 (stereo unspecified)	none (no result: aDG glyco act, Vif inh, MsrA inhibitor, bovine MsrA act, Glyco luc inh)
O=C1NC(=S)S/C1=C\C=C\c1ccc([N+](=O)[O-])o1	UCH37 DUB inh 27.7 | UCH37 reconfirm inactive
Cc1ccc(SC2=C(Sc3ccc(C)cc3)C(=O)c3ccccc3C2=O)cc1	UCH37 DUB inh 51.6 | UCH37 reconfirm inactive
CCCCNC(=O)c1onc(CSc2ccc(Cl)cc2)c1C(=O)NCCCC	UCH37 DUB inh 36 (no result: Vif inh) | UCH37 reconfirm inactive
CCOc1cc(C=NNC(=O)C(=O)NCc2cccnc2)ccc1O	none (no result: aDG glyco act, Vif inh, MsrA inhibitor, bovine MsrA act, Glyco luc inh)
O=C(NN=Cc1ccc(Cl)cc1)c1cc(-c2cccnc2)nc2ccccc12	none (no result: aDG glyco act, Vif inh, MsrA inhibitor, bovine MsrA act, Glyco luc inh)
S=c1[nH]nc(-c2cccs2)n1N=Cc1cccs1	none (no result: aDG glyco act, Vif inh, MsrA inhibitor, bovine MsrA act, Glyco luc inh)
O=C(O)c1ccccc1C(=O)NCc1cccnc1	none
O=C(O)c1cc(-c2ccc(/C=C3/SC(=S)N(Cc4ccccc4)C3=O)o2)ccc1Cl	UCH37 DUB inh 44.9 | UCH37 reconfirm 60.4
CCOC(=O)/C(C#N)=C\C=C1C=CN(C)C=C1	none (no result: UCH37 DUB inh) | UCH37 reconfirm inactive
O=[N+]([O-])c1ccc(N=Nc2ccc(O)cc2O)cc1	UCH37 DUB inh 25.4 | UCH37 reconfirm inactive
CCOc1cc(C=NNC(=O)c2ccc(C)nc2)cc([N+](=O)[O-])c1O	UCH37 DUB inh 27.0 (no result: aDG glyco act, Vif inh, MsrA inhibitor, bovine MsrA act, Glyco luc inh) | UCH37 reconfirm inactive
O=C(O)CCCN1C(=O)/C(=C\c2ccc(-c3nc4ccccc4s3)o2)SC1=S	UCH37 DUB inh 39.2 | UCH37 reconfirm inactive
CCN(CC)S(=O)(=O)c1cccc(C(=O)NN=Cc2ccccn2)c1	none (no result: aDG glyco act, Vif inh, MsrA inhibitor, bovine MsrA act, Glyco luc inh)
O=C(O)CCN1C(=O)/C(=C/c2ccc(-c3nc4ccccc4s3)o2)SC1=S	none
CCc1nnc(NN=Cc2ccc(-c3ccc([N+](=O)[O-])cc3)o2)n1N	none (no result: aDG glyco act, Vif inh, MsrA inhibitor, bovine MsrA act, Glyco luc inh)
S=C(c1ccc(-c2cccc(Cl)c2)o1)N1CCOCC1	none
CC1=NN(c2ccccc2)C(=O)/C1=C/C=C/C=C/N(C)C	UCH37 DUB inh 31.9 | UCH37 reconfirm inactive
CCOC(=O)c1sc(=S)n(CC)c1N	UCH37 DUB inh 52.0 | UCH37 reconfirm inactive
CCN1/C(=C/C=C/C=C/C=C/c2sc3ccccc3[n+]2CC)Sc2ccccc21	UCH37 DUB inh 54.0 | UCH37 reconfirm 69.4
CN1CCS/C1=C\C=C1/SC(=S)N(CC(=O)O)C1=O	UCH37 DUB inh 39 | UCH37 reconfirm inactive
Cc1ccc(-c2nnc(SCC(=O)NN=Cc3ccc(C)s3)n2-c2ccc(C)cc2)cc1	none (no result: aDG glyco act, Vif inh, MsrA inhibitor, bovine MsrA act, Glyco luc inh)
CCN1/C(=C/c2ccc3cc(C)ccc3[n+]2CC)Sc2ccccc21	UCH37 DUB inh 36.0 | UCH37 reconfirm inactive
O=C1NC(=O)C(=Cc2ccccc2[N+](=O)[O-])S1	UCH37 DUB inh 86.0 | UCH37 reconfirm 98.9
O=C(NC1(O)C(=O)c2ccccc2C1=O)c1ccc(C(F)(F)F)cc1	UCH37 DUB inh 79.0 | UCH37 reconfirm 69.3
Cc1ccc(NC(=O)CON=Cc2ccccc2C)c(C)c1	none (no result: aDG glyco act, Vif inh, MsrA inhibitor, bovine MsrA act, Glyco luc inh)
CCOc1ccc(C=NNc2ccc(S(=O)(=O)Nc3ccccc3C(=O)O)cc2[N+](=O)[O-])cc1OC	UCH37 DUB inh 44 (no result: MsrA inhibitor) | UCH37 reconfirm 75
COc1ccc(C=NNC(=O)c2cccnc2)cc1CN1CCc2cc(OC)c(OC)cc2C1C (stereo unspecified)	none (no result: aDG glyco act, Vif inh, MsrA inhibitor, bovine MsrA act, Glyco luc inh)
COc1ccc(-c2cc(C(F)(F)F)nc(N3CCOCC3)n2)cc1	none
COc1ccc2c(c1)C(=NOC(=O)c1cccs1)CCC2	none (no result: aDG glyco act, Vif inh, MsrA inhibitor, bovine MsrA act, Glyco luc inh)
N#CC1=C(N)n2c(sc(=Cc3ccco3)c2=O)=C(C#N)C1c1ccco1 (stereo unspecified)	none (no result: aDG glyco act, Vif inh, MsrA inhibitor, bovine MsrA act, Glyco luc inh)
